Reference: ChEMBL document CHEMBL1828627, “High-throughput-screening-based identification and structure-activity relationship characterization defined (S)-2-(1-aminoisobutyl)-1-(3-chlorobenzyl)benzimidazole as a highly antimycotic agent nontoxic to cell lines” (J Med Chem, 2011)
In brackets after ≈: the same amount, converted by molar mass. Activity calls are given as the source filed them.

Legend:
Candida albicans [1] = assay: Antifungal activity against Candida albicans Jg 32570 by broth dilution method; format: functional
In short: (§1)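 MICs by broth microdilution following CLSI M27-A3 for yeasts, with fluconazole as the reference antifungal. Panel covered type strains and clinical isolates of Candida spp. (21 strains). Reference control strains: C. albicans DSMZ 11949, C. glabrata ATCC 90030, C. parapsilosis 22019 and 90018, Issatchenkia orientalis ATCC 6258. MIC in μg/mL; averages given as geometric means.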

Nakaseomyces glabratus [2] = assay: Antifungal activity against Candida glabrata AN 8626 by broth dilution method; format: functional; in short: as §1
Candida parapsilosis [3] = assay: Antifungal activity against Candida parapsilosis 22019 by broth dilution method; format: functional; conditions: Lodderomyces parapsilosis; in short: as §1
Candida albicans [4] = assay: Antifungal activity against Candida albicans AN 1994 by broth dilution method; format: functional; in short: as §1
Candida albicans [5] = assay: Antifungal activity against Candida albicans CA21 by broth dilution method; format: functional; in short: as §1
Candida albicans [6] = assay: Antifungal activity against Candida albicans AM2001/2007 by broth dilution method; format: functional; in short: as §1
Candida parapsilosis [7] = assay: Antifungal activity against Candida parapsilosis 90018 by broth dilution method; format: functional; conditions: Lodderomyces parapsilosis; in short: as §1
Candida albicans [8] = assay: Antifungal activity against Candida albicans SC5314 infected in HeLa cells at 20 uM after 5 days by fluorescein diacetate assay; format: functional, organism-based
In short: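 Primary HTS: HeLa cells co-incubated with C. albicans plus a single compound at ~20 μM for 5 days. Viability checked microscopically at 18 h and quantified at day 5 by fluorescein diacetate fluorescence. Wells also scanned visually for yeast growth. Hit criterion: >40% signal relative to the uninfected untreated HeLa (~100%) and infected untreated HeLa (~0%) controls.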

Candida albicans [9] = assay: Antifungal activity against Candida albicans AN 1699 by broth dilution method; format: functional; in short: as §1
Candida tropicalis = assay: Antifungal activity against Candida tropicalis AN 1946 by broth dilution method; format: functional; in short: as §1
Nakaseomyces glabratus [10] = assay: Antifungal activity against Candida glabrata CG 7 by broth dilution method; format: functional; in short: as §1
Candida albicans [11] = assay: Antifungal activity against Candida albicans AN 3156 by broth dilution method; format: functional; in short: as §1
Candida albicans [12] = assay: Antifungal activity against Candida albicans SCS 71865 L by broth dilution method; format: functional; in short: as §1
Candida albicans [13] = assay: Antifungal activity against Candida albicans AN 562 by broth dilution method; format: functional; in short: as §1
Candida parapsilosis [14] = assay: Antifungal activity against Candida parapsilosis AN 5485 by broth dilution method; format: functional; conditions: Lodderomyces parapsilosis; in short: as §1
Candida albicans [15] = assay: Antifungal activity against Candida albicans VB 1723 by broth dilution method; format: functional; in short: as §1
Pichia kudriavzevii = assay: Antifungal activity against Issatchenkia orientalis ATCC 6258 by broth dilution method; format: functional; in short: as §1
Candida parapsilosis [16] = assay: Antifungal activity against Candida parapsilosis AV 7675 by broth dilution method; format: functional; conditions: Lodderomyces parapsilosis; in short: as §1
Candida albicans [17] = assay: Antifungal activity against Candida albicans MY 2902/2008 by broth dilution method; format: functional; in short: as §1
Candida albicans [18] = assay: Antifungal activity against Candida albicans CA20 by broth dilution method; format: functional; in short: as §1
Nakaseomyces glabratus [19] = assay: Antifungal activity against Candida glabrata ATCC 90030 by broth dilution method; format: functional; in short: as §1
Candida albicans [20] = assay: Antifungal activity against Candida albicans DSMZ 11949 by broth dilution method; format: functional; in short: as §1
Candida albicans [21] = assay: Antifungal activity against Candida albicans SC5314 infected in HeLa cells after 5 days by fluorescein diacetate assay; format: functional, organism-based
In short: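 HeLa cells co-incubated with C. albicans and compound for 5 days. Dose–response from resynthesized compounds. Host-cell viability checked microscopically at 18 h, then quantified at day 5 by fluorescein diacetate conversion to a fluorophore by live cells. Wells also inspected visually for yeast growth. Controls: untreated uninfected HeLa (~100%) and untreated infected HeLa (~0%). IC50 derived from infected cells; CC50 as half-maximal cytotoxic concentration.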

[22] = Cytotoxicity against human HeLa cells assessed as cell viability after 5 days by fluorescein diacetate assay; format: cell-based
[23] = Selectivity index of CC50 for human HeLa cells to IC50 for Candida albicans SC5314 infected in HeLa cells
In short: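 Selectivity index calculated as CC50/IC50. CC50 is the half-maximal cytotoxic concentration in HeLa cells; IC50 is the half-maximal antimycotic concentration in the C. albicans–infected HeLa assay. Both come from 5-day fluorescein diacetate viability readouts.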

[24] = Candida albicans, SC5314, HeLa, 120 h, read-out: IC50

SMILES: Cc1cccc(Cn2c([C@H](C)N)nc3ccccc32)c1
- MIC (Candida albicans [1]): 128 µg/mL (≈ 482 µM)
- MIC (Nakaseomyces glabratus [2]): 64 µg/mL (≈ 241 µM)
- MIC (Candida parapsilosis [3]): 128 µg/mL (≈ 482 µM)
- MIC (Candida albicans [4]): 128 µg/mL (≈ 482 µM)
- MIC (Candida albicans [5]): 64 µg/mL (≈ 241 µM)
- MIC (Candida albicans [6]): 64 µg/mL (≈ 241 µM)
- MIC (Candida parapsilosis [7]): 128 µg/mL (≈ 482 µM)
- inhibition (Candida albicans [8]): inactive
- MIC (Candida albicans [9]): 128 µg/mL (≈ 482 µM)
- MIC (Candida tropicalis): 128 µg/mL (≈ 482 µM)
- MIC (Nakaseomyces glabratus [10]): 64 µg/mL (≈ 241 µM)
- MIC (Candida albicans [11]): 128 µg/mL (≈ 482 µM)
- MIC (Candida albicans [12]): 128 µg/mL (≈ 482 µM)
- MIC (Candida albicans [13]): 128 µg/mL (≈ 482 µM)
- MIC (Candida parapsilosis [14]): 128 µg/mL (≈ 482 µM)
- MIC (Candida albicans [15]): 128 µg/mL (≈ 482 µM)
- MIC (Pichia kudriavzevii): 128 µg/mL (≈ 482 µM)
- MIC (Candida parapsilosis [16]): 128 µg/mL (≈ 482 µM)
- MIC (Candida albicans [17]): 32 µg/mL (≈ 121 µM)
- MIC (Candida albicans [18]): 1 µg/mL (≈ 3.77 µM)
- MIC (Nakaseomyces glabratus [19]): 64 µg/mL (≈ 241 µM)
- MIC (Candida albicans [20]): 8 µg/mL (≈ 30.1 µM)

SMILES: CC(C)[C@@H](N)c1nc2ccccc2n1Cc1cccc(Cl)c1
- IC50 (Candida albicans [21]; hela): Not Active

SMILES: CCC[C@H](N)c1nc2ccccc2n1Cc1ccc(Cl)cc1
- IC50 (Candida albicans [21]; [24]): 2 µM
- CC50 at 120 h [22]: 28 µM
- inhibition (Candida albicans [8]): inactive
- Ratio CC50/IC50 [23]: 14

SMILES: C[C@@H]1[C@H](O)[C@@H](C)/C=C/C=C/C=C/C=C/C=C/C=C/C=C/[C@H](O[C@@H]2O[C@H](C)[C@@H](O)[C@H](N)[C@@H]2O)C[C@@H]2O[C@](O)(C[C@@H](O)C[C@@H](O)[C@H](O)CC[C@@H](O)C[C@@H](O)CC(=O)O[C@H]1C)C[C@H](O)[C@H]2C(=O)O [AMPHOTERICIN B]
- IC50 (Candida albicans [21]; [24]): 0.5 µM

SMILES: CC(C)C[C@H](N)c1nc2cc(C(F)(F)F)ccc2n1Cc1cccc(F)c1
- inhibition (Candida albicans [8]): inactive

SMILES: CC(C)C[C@H](N)c1nc2cc(Cl)c(Cl)cc2n1Cc1ccc(Cl)cc1
- inhibition (Candida albicans [8]): inactive

SMILES: COc1cccc(Cn2c([C@H](C)N)nc3ccccc32)c1
- inhibition (Candida albicans [8]): inactive

SMILES: Cc1cccc(Cn2c([C@@H](N)CC(C)C)nc3cc(Cl)c(Cl)cc32)c1
- inhibition (Candida albicans [8]): inactive

SMILES: CCC[C@H](N)c1nc2ccccc2n1Cc1cccc(C)c1
- IC50 (Candida albicans [21]; [24]): 2 µM
- CC50 at 120 h [22]: 30 µM
- inhibition (Candida albicans [8]): inactive
- Ratio CC50/IC50 [23]: 15

SMILES: CC(C)[C@H](N)c1nc2cc(C(F)(F)F)ccc2n1Cc1ccc(Cl)cc1
- inhibition (Candida albicans [8]): inactive

SMILES: Cc1cccc(Cn2c(C(C)(C)N)nc3cc(C(F)(F)F)ccc32)c1
- inhibition (Candida albicans [8]): inactive

SMILES: CCC(C)[C@H](N)c1nc2cc(Cl)c(Cl)cc2n1Cc1cccc(OC)c1 (stereo partly drawn)
- inhibition (Candida albicans [8]): inactive

SMILES: CCC(C)[C@H](N)c1nc2ccccc2n1Cc1ccc(Cl)cc1 (stereo partly drawn)
- inhibition (Candida albicans [8]): inactive

SMILES: COc1cccc(Cn2c(C(C)(C)N)nc3cc(Cl)c(Cl)cc32)c1
- inhibition (Candida albicans [8]): inactive

SMILES: OC(Cn1cncn1)(Cn1cncn1)c1ccc(F)cc1F [FLUCONAZOLE]
- MIC (Candida albicans [1]): 128 µg/mL (≈ 418 µM)
- MIC (Nakaseomyces glabratus [2]): 4 µg/mL (≈ 13.1 µM)
- MIC (Candida parapsilosis [3]): 1 µg/mL (≈ 3.27 µM)
- MIC (Candida albicans [4]): 128 µg/mL (≈ 418 µM)
- MIC (Candida albicans [5]): 0.125 µg/mL (≈ 0.408 µM)
- MIC (Candida albicans [6]): 0.5 µg/mL (≈ 1.63 µM)
- MIC (Candida parapsilosis [7]): 0.25 µg/mL (≈ 0.816 µM)
- MIC (Candida albicans [9]): 8 µg/mL (≈ 26.1 µM)
- MIC (Candida tropicalis): 128 µg/mL (≈ 418 µM)
- MIC (Nakaseomyces glabratus [10]): 4 µg/mL (≈ 13.1 µM)
- MIC (Candida albicans [11]): 8 µg/mL (≈ 26.1 µM)
- MIC (Candida albicans [12]): 0.125 µg/mL (≈ 0.408 µM)
- MIC (Candida albicans [13]): 1 µg/mL (≈ 3.27 µM)
- MIC (Candida parapsilosis [14]): 0.25 µg/mL (≈ 0.816 µM)
- MIC (Candida albicans [15]): 0.5 µg/mL (≈ 1.63 µM)
- MIC (Pichia kudriavzevii): 0.25 µg/mL (≈ 0.816 µM)
- MIC (Candida parapsilosis [16]): 2 µg/mL (≈ 6.53 µM)
- MIC (Candida albicans [17]): 0.5 µg/mL (≈ 1.63 µM)
- MIC (Candida albicans [18]): 0.125 µg/mL (≈ 0.408 µM)
- MIC (Nakaseomyces glabratus [19]): 0.125 µg/mL (≈ 0.408 µM)
- MIC (Candida albicans [20]): 2 µg/mL (≈ 6.53 µM)

SMILES: COc1cccc(Cn2c([C@H](C)N)nc3cc(C(F)(F)F)ccc32)c1
- inhibition (Candida albicans [8]): inactive

SMILES: CC(C)C[C@H](N)c1nc2ccccc2n1Cc1ccc(Cl)cc1
- IC50 (Candida albicans [21]; [24]): 4 µM
- CC50 at 120 h [22]: 36 µM
- inhibition (Candida albicans [8]): inactive
- Ratio CC50/IC50 [23]: 9

SMILES: COc1cccc(Cn2c([C@@H](N)CC(C)C)nc3ccccc32)c1
- inhibition (Candida albicans [8]): inactive

SMILES: CC(C)[C@H](N)c1nc2ccccc2n1Cc1cccc(Cl)c1
- IC50 (Candida albicans [21]; [24]): 0.75 µM
- MIC (Candida albicans [1]): 16 µg/mL (≈ 51 µM)
- MIC (Nakaseomyces glabratus [2]): 0.125 µg/mL (≈ 0.398 µM)
- MIC (Candida parapsilosis [3]): 2 µg/mL (≈ 6.37 µM)
- MIC (Candida albicans [4]): 16 µg/mL (≈ 51 µM)
- MIC (Candida albicans [5]): 0.125 µg/mL (≈ 0.398 µM)
- CC50 at 120 h [22]: 97.5 µM
- MIC (Candida albicans [6]): 0.25 µg/mL (≈ 0.797 µM)
- MIC (Candida parapsilosis [7]): 0.5 µg/mL (≈ 1.59 µM)
- MIC (Candida albicans [9]): 32 µg/mL (≈ 102 µM)
- MIC (Candida tropicalis): 4 µg/mL (≈ 12.7 µM)
- MIC (Nakaseomyces glabratus [10]): 2 µg/mL (≈ 6.37 µM)
- MIC (Candida albicans [11]): 16 µg/mL (≈ 51 µM)
- MIC (Candida albicans [12]): 64 µg/mL (≈ 204 µM)
- MIC (Candida albicans [13]): 16 µg/mL (≈ 51 µM)
- MIC (Candida parapsilosis [14]): 1 µg/mL (≈ 3.19 µM)
- MIC (Candida albicans [15]): 0.25 µg/mL (≈ 0.797 µM)
- Ratio CC50/IC50 [23]: 130
- MIC (Pichia kudriavzevii): 0.5 µg/mL (≈ 1.59 µM)
- MIC (Candida parapsilosis [16]): 8 µg/mL (≈ 25.5 µM)
- MIC (Candida albicans [17]): 16 µg/mL (≈ 51 µM)
- MIC (Candida albicans [18]): 0.125 µg/mL (≈ 0.398 µM)
- MIC (Nakaseomyces glabratus [19]): 0.125 µg/mL (≈ 0.398 µM)
- MIC (Candida albicans [20]): 2 µg/mL (≈ 6.37 µM)

SMILES: CCC[C@H](N)c1nc2ccccc2n1Cc1cccc(F)c1
- inhibition (Candida albicans [8]): inactive

SMILES: Cc1cccc(Cn2c([C@@H](N)CC(C)C)nc3cc(C(F)(F)F)ccc32)c1
- inhibition (Candida albicans [8]): inactive

SMILES: CCC(C)[C@H](N)c1nc2cc(Cl)c(Cl)cc2n1Cc1cccc(C)c1 (stereo partly drawn)
- inhibition (Candida albicans [8]): inactive

SMILES: Cc1cccc(Cn2c([C@H](C)N)nc3cc(Cl)c(Cl)cc32)c1
- inhibition (Candida albicans [8]): inactive

SMILES: C[C@H](N)c1nc2cc(C(F)(F)F)ccc2n1Cc1cccc(F)c1
- inhibition (Candida albicans [8]): inactive

SMILES: CCC[C@H](N)c1nc2cc(C(F)(F)F)ccc2n1Cc1cccc(C)c1
- inhibition (Candida albicans [8]): inactive
